Results from different studies.
Protocols differ between the studies behind these lines.
Target: Tyrosine-protein kinase ABL2 (ABL2, Homo sapiens, UniProt P42684)

Compound | read-out | mode | method | tested at | measurement | result
CNC(=O)c1cc(Oc2ccc(NC(=O)Nc3ccc(Cl)c(C(F)(F)F)c3)cc2)ccn1 | enzyme activity | inhibitor |  | 10 µM | inhibition | 48%
O=C(Nc1cnn(-c2csc(C(=O)NC3COC3)c2)c1)Nc1ccccc1Cl | enzyme activity | inhibitor |  | 5 µM | remaining activity | 92.7%
COc1cc(-c2cn(C3CCc4ccccc4N(CC(F)(F)F)C3=O)nn2)ccc1-n1ccc(C)n1 (centres unmarked) | cell-free assay |  | competition with immobilised ligand | 1 µM | remaining binding | 100%
CC(C)(C)c1nc2c(s1)c1nc(N)ncc1c1ccc(NS(=O)(=O)c3c(F)cccc3F)c(F)c12 | enzyme activity | inhibitor | radiometric | 1 µM | remaining activity | 99%
CNC(=O)c1cc2c(Oc3ccc(NC(=O)C4(C(=O)Nc5ccc(F)cc5)CC4)cc3)ccnc2cc1OC | enzyme activity | inhibitor | radiometric | 1 µM | inhibition | 88%
Clc1ccc(Nc2nnc(Cc3ccncc3)c3ccccc23)cc1 | cell-free assay |  |  | 0.5 µM | remaining signal | 101%
Nc1ncnc2occ(-c3ccc(NC(=O)Nc4cc(C(F)(F)F)ccc4F)cc3)c12 | cell-free assay | inhibitor |  | 20 µM | remaining signal | 0.65%
Cc1cc(NC(=O)c2cccc(S(F)(F)(F)(F)F)c2)cc(-n2ccn3nc(-c4cccnc4)cc23)c1 | cell-free assay |  | competition with immobilised ligand | 1 µM | remaining binding | 100%
O=C1NC(=O)c2cc(Nc3ccc(F)cc3)c(Nc3ccc(F)cc3)cc21 | cell-free assay |  |  | 0.5 µM | remaining signal | 89.6%
Cc1ccc(NC(=O)c2ccc(C)c(C(F)(F)F)c2)cc1C#Cc1nn(C2CCC(O)CC2)c2ncnc(N)c12 (centres unmarked) | cell-free assay |  |  | 10 µM | remaining signal | 0%
COc1cc2ncnc(Nc3ccc(Oc4ccccc4)c(C)c3C)c2cc1OC | enzyme activity | inhibitor |  | 1 µM | inhibition | 6%
COc1cc2nccc(Oc3ccc(NC(=O)c4c5n(n(-c6ccc(F)cc6)c4=O)CCCC5)cc3)c2cc1OC | enzyme activity | inhibitor |  | 0.1 µM | inhibition | 36%
C=CC(=O)Nc1cc(Nc2nccc(Nc3cc(Cl)c(F)cc3C(C)(C)O)n2)c(OC)cc1N1CC[C@@H](N(C)C)C1 | enzyme activity | inhibitor |  | 1 µM | inhibition | 18%
Cc1nc(N2CC[C@@H](O)C2)ncc1-c1cc(C(F)(F)F)cc2[nH]ncc12 | binding |  | competition with immobilised ligand | 1 µM | remaining binding | 60%
CCN(CC)CCNC(=O)c1c(C)[nH]c(/C=C2\C(=O)Nc3ccc(F)cc32)c1C | binding |  | competition with immobilised ligand | 10 µM | inhibition | 77%
Cc1nccc(COC(=O)N2C[C@@H]3[C@@H](CNC(=O)c4ccc5[nH]nnc5c4)[C@@H]3C2)n1 | cell-free assay |  | competition with immobilised ligand | 1 µM | remaining binding | 90%
Cc1ccc(Nc2nccc(N(C)c3ccc4c(C)n(C)nc4c3)n2)cc1S(N)(=O)=O | enzyme activity | inhibitor |  | 0.3 µM | inhibition | 24%
CC(=O)N1CCC(c2ccc(C(=O)NC3=NCCN3)cc2C(F)(F)F)CC1 | cell-free assay |  | competition with immobilised ligand | 1 µM | remaining binding | 100%
O=C(Nc1cnn(-c2csc(C(=O)NC3COC3)c2)c1)Nc1c(F)cccc1Cl | enzyme activity | inhibitor |  | 5 µM | remaining activity | 88.7%
Cn1cc(Cl)c2c(Oc3c(F)cc(Nc4cc(Cl)nc(N)n4)cc3F)ccnc21 | cell-free assay |  | competition with immobilised ligand | 0.1 µM | remaining binding | 99%
Cc1cc(NC(=O)c2cccc3cc(-c4cccc5[nH]nc(N)c45)ccc23)ccc1F | enzyme activity | inhibitor |  | 0.1 µM | activity vs control | 122%
CN(C(=O)c1ccccc1)c1cc(N(C)c2ccc3c(c2)CCc2ccc(C(=O)NCCN4CCOCC4)cc2C3=O)ccc1F | cell-free assay |  | competition with immobilised ligand | 1 µM | remaining binding | 100%
COc1cc(Cl)c(C(=O)N[C@@H](CN[C@H]2CC[C@@H](N)CC2)Cc2ccc(C#N)cc2)cc1-c1ccc(CN[C@H](C)c2ccc(C)cc2)o1 | enzyme activity | inhibitor |  | 1 µM | remaining activity | 87%
